From ChEMBL document CHEMBL4619723, “New CDK8 inhibitors as potential anti-leukemic agents - Design, synthesis and biological evaluation” (Bioorg Med Chem, 2020)

Assays:
[1] = target: Serine/threonine-protein kinase 32C (Homo sapiens) (UniProt Q86UX6); assay: Inhibition of biotinylated ligand binding to wild-type human partial length YANK3 (M68 to G486 residues) expressed in bacterial expression system at 50 nM measured after 1 hr by kinomescan assay relative to control
Method in brief: (§1)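 Kinase-tagged T7 phage was grown in an E. coli BL21-derived host at 32 °C until lysis, and the lysate was clarified. Kinase was bound to streptavidin beads carrying a biotinylated ligand, with test compound at 50 nM (final DMSO), in binding buffer for 1 h at rt. Bound kinase was eluted and quantified by qPCR. Result is POC relative to the DMSO (100%) and control-compound (0%) references.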

[2] = target: Serine/threonine-protein kinase PLK4 (Homo sapiens) (UniProt O00444); assay: Inhibition of biotinylated ligand binding to wild-type human partial length PLK4 (M1 to S273 residues) expressed in mammalian expression system at 50 nM measured after 1 hr by kinomescan assay relative to control
Chain of Serine/threonine-protein kinase PLK4 (Homo sapiens) (O00444 whole entry, the tested form may be a part): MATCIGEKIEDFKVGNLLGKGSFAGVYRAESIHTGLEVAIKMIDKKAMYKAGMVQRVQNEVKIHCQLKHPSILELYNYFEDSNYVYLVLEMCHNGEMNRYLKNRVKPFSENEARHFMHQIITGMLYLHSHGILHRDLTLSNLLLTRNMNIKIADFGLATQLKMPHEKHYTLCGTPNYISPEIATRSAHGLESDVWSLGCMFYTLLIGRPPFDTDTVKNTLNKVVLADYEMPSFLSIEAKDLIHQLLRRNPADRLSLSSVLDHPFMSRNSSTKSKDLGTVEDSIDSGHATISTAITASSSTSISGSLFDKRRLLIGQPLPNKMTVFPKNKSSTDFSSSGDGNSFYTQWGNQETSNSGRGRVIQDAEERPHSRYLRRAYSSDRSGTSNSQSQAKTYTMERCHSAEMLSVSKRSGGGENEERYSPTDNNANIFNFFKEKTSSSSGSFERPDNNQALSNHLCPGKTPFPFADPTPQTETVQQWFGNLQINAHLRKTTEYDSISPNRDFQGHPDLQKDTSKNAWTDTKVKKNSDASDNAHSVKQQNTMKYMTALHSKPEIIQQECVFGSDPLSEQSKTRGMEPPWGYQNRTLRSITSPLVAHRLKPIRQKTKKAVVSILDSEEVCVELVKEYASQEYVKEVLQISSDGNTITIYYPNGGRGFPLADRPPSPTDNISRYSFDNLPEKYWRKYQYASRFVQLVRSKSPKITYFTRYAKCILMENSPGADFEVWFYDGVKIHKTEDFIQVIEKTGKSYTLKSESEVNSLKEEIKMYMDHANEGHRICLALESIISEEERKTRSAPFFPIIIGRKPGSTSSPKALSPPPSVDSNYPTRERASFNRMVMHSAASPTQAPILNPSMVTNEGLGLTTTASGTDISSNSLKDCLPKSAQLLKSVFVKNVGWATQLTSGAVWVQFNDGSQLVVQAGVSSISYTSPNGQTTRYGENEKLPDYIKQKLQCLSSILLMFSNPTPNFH
Method in brief: (§2)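 Competition binding: kinase was bound to streptavidin beads carrying a biotinylated ligand, with test compound at 50 nM, in 20% SeaBlock, 0.17x PBS, 0.05% Tween 20 and 6 mM DTT for 1 h at rt with shaking. After washing, kinase was eluted with 0.5 μM free ligand and quantified by qPCR. Result is POC relative to the DMSO (100%) and control-compound (0%) references.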

[3] = target: cGMP-dependent protein kinase 2 (Homo sapiens) (UniProt Q13237); assay: Inhibition of biotinylated ligand binding to wild-type human partial length PRKG2 (S422 to F762 residues) expressed in mammalian expression system at 50 nM measured after 1 hr by kinomescan assay relative to control; method in brief: as §2
Chain of cGMP-dependent protein kinase 2 (Homo sapiens) (Q13237 whole entry, the tested form may be a part): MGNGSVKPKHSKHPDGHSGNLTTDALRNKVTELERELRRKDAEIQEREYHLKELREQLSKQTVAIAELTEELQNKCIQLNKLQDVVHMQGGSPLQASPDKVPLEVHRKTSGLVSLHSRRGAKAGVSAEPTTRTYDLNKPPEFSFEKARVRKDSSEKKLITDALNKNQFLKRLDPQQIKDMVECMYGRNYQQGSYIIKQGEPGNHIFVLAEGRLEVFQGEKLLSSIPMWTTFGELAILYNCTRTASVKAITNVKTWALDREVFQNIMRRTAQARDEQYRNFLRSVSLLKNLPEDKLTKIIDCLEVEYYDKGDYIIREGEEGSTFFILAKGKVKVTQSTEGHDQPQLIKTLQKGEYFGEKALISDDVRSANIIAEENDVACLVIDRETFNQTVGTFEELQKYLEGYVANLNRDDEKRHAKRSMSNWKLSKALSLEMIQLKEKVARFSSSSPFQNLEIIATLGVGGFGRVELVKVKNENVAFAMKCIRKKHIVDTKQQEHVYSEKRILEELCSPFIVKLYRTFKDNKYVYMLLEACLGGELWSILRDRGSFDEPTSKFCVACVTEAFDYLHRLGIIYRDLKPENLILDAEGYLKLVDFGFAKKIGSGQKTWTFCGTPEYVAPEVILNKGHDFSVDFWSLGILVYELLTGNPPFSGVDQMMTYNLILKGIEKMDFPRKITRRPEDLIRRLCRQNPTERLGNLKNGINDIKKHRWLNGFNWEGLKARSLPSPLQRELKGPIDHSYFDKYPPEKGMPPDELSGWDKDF

[4] = target: Phosphatidylinositol 5-phosphate 4-kinase type-2 beta (Homo sapiens) (UniProt P78356); assay: Inhibition of biotinylated ligand binding to wild-type human full length PIP5K2B (M1 to T416 residues) expressed in bacterial expression system at 50 nM measured after 1 hr by kinomescan assay relative to control; method in brief: as §1
Chain of Phosphatidylinositol 5-phosphate 4-kinase type-2 beta (Homo sapiens) (P78356 whole entry, the tested form may be a part): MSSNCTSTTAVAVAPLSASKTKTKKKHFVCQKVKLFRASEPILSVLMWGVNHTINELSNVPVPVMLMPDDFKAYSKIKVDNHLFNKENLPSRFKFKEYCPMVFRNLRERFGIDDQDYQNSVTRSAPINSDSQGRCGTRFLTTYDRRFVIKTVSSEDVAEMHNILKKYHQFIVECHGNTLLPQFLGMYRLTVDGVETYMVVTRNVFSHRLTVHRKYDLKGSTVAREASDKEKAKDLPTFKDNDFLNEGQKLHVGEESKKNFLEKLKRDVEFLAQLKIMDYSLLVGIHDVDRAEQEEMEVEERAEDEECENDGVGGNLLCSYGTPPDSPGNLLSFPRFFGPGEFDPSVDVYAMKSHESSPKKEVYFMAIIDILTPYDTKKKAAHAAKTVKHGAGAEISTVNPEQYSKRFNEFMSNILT

[5] = target: Vascular endothelial growth factor receptor 3 (Homo sapiens) (UniProt P35916); assay: Inhibition of biotinylated ligand binding to wild-type human partial length FLT4 (E821 to E1196 residues) expressed in bacterial expression system at 50 nM measured after 1 hr by kinomescan assay relative to control; method in brief: as §1
[6] = target: Activin receptor type-1 (Homo sapiens) (UniProt Q04771); assay: Inhibition of biotinylated ligand binding to wild-type human ACVR1 (C188 to C509 residues) expressed in bacterial expression system at 50 nM measured after 1 hr by kinomescan assay relative to control; method in brief: as §1
Chain of Activin receptor type-1 (Homo sapiens) (Q04771 whole entry, the tested form may be a part): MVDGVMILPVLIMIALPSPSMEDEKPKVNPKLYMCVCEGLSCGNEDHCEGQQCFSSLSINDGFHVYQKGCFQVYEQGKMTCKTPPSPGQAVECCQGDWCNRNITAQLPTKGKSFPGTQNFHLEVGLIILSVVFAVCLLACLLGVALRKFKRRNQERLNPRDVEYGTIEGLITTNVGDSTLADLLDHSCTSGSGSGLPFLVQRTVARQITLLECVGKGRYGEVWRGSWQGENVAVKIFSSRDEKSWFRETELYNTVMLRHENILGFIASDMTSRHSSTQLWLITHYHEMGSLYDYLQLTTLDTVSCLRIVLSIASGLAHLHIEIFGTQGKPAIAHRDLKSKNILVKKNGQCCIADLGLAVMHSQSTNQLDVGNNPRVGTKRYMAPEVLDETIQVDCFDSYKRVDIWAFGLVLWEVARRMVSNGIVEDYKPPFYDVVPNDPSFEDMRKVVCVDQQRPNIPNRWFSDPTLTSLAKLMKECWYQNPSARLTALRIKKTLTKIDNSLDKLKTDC

[7] = target: Cyclin-dependent kinase 19 (Homo sapiens) (UniProt Q9BWU1); assay: Inhibition of biotinylated ligand binding to wild-type human partial length CDK11 (M1 to N360 residues) expressed in bacterial expression system at 50 nM measured after 1 hr by kinomescan assay relative to control
Method in brief: (§3)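 T7 phage-tagged kinase lysates from E. coli BL21 were mixed with streptavidin beads carrying biotinylated ligand and 50 nM compound. Incubated 1 h at room temperature with shaking, washed, then eluted 30 min with 0.5 μM non-biotinylated ligand. Kinase was quantified by qPCR. POC = (test − positive)/(DMSO − positive) ×100, with a control compound as positive.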

[8] = target: T1, Cyclin-dependent kinase 8 (Homo sapiens, UniProt P49336); assay: Inhibition of biotinylated ligand binding to wild-type human partial length CDK8 (M1 to T360 residues) expressed in Escherichia coli BL21 at 50 nM measured after 1 hr by kinomescan assay relative to control; method in brief: as §3
T1 sequence (P49336 whole entry, the tested form may be a part): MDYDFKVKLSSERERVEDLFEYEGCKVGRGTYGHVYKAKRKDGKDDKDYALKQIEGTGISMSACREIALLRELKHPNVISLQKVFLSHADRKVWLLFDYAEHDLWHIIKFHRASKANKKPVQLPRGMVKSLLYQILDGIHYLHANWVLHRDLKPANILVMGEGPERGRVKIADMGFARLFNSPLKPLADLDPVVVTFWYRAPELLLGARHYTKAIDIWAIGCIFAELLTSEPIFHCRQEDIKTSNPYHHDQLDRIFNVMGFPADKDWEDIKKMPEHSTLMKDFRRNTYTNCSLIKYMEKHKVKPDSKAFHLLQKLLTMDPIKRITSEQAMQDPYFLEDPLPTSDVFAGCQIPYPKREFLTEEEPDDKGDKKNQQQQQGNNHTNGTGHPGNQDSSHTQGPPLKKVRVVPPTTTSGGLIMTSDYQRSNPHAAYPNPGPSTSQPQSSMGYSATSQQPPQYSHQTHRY

[9] = target: T1, Cyclin-dependent kinase 8; assay: Inhibition of biotinylated ligand binding to wild-type human partial length CDK8 (M1 to T360 residues) expressed in Escherichia coli BL21 measured after 1 hr by kinomescan assay
[10] = test system: Hepatocyte growth factor receptor (Homo sapiens), P08581 [Y1235D]; assay: Inhibition of biotinylated ligand binding to human partial length MET Y1235D mutant (D1010 to S1367 residues) expressed in bacterial expression system at 50 nM measured after 1 hr by kinomescan assay relative to control; method in brief: as §1
[11] = target: Serine/threonine-protein kinase LATS1 (Homo sapiens) (UniProt O95835); assay: Inhibition of biotinylated ligand binding to wild-type human partial length LATS1 (Q678 to V1130 residues) expressed in bacterial expression system at 50 nM measured after 1 hr by kinomescan assay relative to control; method in brief: as §1
[12] = target: Serine/threonine-protein kinase pim-2 (Homo sapiens) (UniProt Q9P1W9); assay: Inhibition of biotinylated ligand binding to wild-type human partial length PIM2 (M1 to E291 residues) expressed in bacterial expression system at 50 nM measured after 1 hr by kinomescan assay relative to control
Chain of Serine/threonine-protein kinase pim-2 (Homo sapiens) (Q9P1W9 whole entry, looked up, the tested form may be a part): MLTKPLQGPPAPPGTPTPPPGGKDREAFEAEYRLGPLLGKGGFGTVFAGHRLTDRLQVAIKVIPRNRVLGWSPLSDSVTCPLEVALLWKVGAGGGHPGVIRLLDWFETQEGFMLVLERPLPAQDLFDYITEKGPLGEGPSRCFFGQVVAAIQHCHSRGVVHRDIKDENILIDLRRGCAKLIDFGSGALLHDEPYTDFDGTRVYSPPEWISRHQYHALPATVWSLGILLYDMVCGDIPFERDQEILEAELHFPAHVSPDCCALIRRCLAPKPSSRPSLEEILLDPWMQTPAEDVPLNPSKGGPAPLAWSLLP

[13] = target: SRSF protein kinase 3 (Homo sapiens) (UniProt Q9UPE1); assay: Inhibition of biotinylated ligand binding to wild-type human partial length SRPK3 (P41 to P567 residues) expressed in bacterial expression system at 50 nM measured after 1 hr by kinomescan assay relative to control; method in brief: as §1
[14] = target: Serine/threonine-protein kinase 32A (Homo sapiens) (UniProt Q8WU08); assay: Inhibition of biotinylated ligand binding to wild-type human full length YANK1 (M1 to L396 residues) expressed in mammalian expression system at 50 nM measured after 1 hr by kinomescan assay relative to control; method in brief: as §2
Chain of Serine/threonine-protein kinase 32A (Homo sapiens) (Q8WU08 whole entry, the tested form may be a part): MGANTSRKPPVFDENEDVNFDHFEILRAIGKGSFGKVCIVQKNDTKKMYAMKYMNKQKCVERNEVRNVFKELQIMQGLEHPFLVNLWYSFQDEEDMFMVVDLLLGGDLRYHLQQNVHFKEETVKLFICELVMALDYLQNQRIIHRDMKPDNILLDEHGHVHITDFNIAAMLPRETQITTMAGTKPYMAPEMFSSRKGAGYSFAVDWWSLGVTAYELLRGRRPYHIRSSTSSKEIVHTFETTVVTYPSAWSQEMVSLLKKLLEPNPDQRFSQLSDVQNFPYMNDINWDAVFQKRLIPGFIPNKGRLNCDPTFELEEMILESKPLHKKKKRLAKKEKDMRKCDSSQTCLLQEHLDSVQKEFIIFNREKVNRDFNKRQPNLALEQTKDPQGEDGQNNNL

[15] = target: Dual specificity protein kinase CLK4 (Homo sapiens) (UniProt Q9HAZ1); assay: Inhibition of biotinylated ligand binding to wild-type human partial length CLK4 (R135 to K481 residues) expressed in bacterial expression system at 50 nM measured after 1 hr by kinomescan assay relative to control; method in brief: as §1
[16] = target: Serine/threonine-protein kinase MAK (Homo sapiens) (UniProt P20794); assay: Inhibition of biotinylated ligand binding to wild-type human partial length MAK (M1 to P314 residues) expressed in bacterial expression system at 50 nM measured after 1 hr by kinomescan assay relative to control
Chain of Serine/threonine-protein kinase MAK (Homo sapiens) (P20794 whole entry, the tested form may be a part): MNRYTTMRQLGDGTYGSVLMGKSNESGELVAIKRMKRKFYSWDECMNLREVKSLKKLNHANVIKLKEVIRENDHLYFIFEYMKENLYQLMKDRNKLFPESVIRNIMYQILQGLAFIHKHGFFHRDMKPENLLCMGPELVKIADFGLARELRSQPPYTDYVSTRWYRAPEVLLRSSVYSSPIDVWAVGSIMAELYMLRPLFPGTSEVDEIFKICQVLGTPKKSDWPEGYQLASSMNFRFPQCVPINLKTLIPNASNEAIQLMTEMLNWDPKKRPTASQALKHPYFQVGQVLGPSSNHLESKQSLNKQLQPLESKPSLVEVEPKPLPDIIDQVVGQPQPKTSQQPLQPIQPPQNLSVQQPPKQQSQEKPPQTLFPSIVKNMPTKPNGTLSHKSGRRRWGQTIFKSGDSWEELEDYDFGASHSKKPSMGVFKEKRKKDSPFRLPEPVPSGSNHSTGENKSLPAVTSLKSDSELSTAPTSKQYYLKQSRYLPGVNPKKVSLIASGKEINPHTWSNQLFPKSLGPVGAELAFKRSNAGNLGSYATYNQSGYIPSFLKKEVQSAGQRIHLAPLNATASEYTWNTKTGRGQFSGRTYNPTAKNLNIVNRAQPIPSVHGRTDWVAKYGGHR

[17] = target: cGMP-dependent protein kinase 1 (Homo sapiens) (UniProt Q13976); assay: Inhibition of biotinylated ligand binding to wild-type human partial length PRKG1 (L339 to F686 residues) expressed in bacterial expression system at 50 nM measured after 1 hr by kinomescan assay relative to control; method in brief: as §1
[18] = target: Serine/threonine-protein kinase RIO2 (Homo sapiens) (UniProt Q9BVS4); assay: Inhibition of biotinylated ligand binding to wild-type human partial length RIOK2 (M1 to D313 residues) expressed in mammalian expression system at 50 nM measured after 1 hr by kinomescan assay relative to control; method in brief: as §2
Chain of Serine/threonine-protein kinase RIO2 (Homo sapiens) (Q9BVS4 whole entry, looked up, the tested form may be a part): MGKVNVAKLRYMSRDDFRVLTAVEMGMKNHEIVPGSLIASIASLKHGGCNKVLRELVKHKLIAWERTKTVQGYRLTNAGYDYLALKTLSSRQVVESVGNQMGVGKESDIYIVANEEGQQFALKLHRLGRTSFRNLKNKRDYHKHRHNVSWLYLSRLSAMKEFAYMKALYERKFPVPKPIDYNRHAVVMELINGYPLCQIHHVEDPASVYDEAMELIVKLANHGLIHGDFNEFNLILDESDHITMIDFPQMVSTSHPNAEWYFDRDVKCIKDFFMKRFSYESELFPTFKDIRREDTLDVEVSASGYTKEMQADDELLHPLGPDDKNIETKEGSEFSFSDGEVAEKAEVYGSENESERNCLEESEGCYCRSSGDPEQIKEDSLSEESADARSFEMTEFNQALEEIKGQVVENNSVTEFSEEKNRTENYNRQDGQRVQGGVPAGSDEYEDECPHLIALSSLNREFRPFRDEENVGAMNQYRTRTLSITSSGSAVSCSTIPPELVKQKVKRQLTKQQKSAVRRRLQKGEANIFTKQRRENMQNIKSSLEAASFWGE

[19] = Selectivity ratio of EC50 for rat H9c2 cells to EC50 for human OCI-AML3 cells; type: toxicity; conditions: H9c2 cells versus OCI-AML3 cells, read-out: Ratio EC50
[20] = Selectivity ratio of EC50 for rat H9c2 cells to EC50 for human MV4-11 cells; type: toxicity; conditions: H9c2 cells versus MV4-11 cells, read-out: Ratio EC50
[21] = test system: NRK; assay: cells; conditions: Rattus norvegicus, 48 h
[22] = test system: H9c2; assay: cells; conditions: Rattus norvegicus, H9c2, 48 h

CN(C)[C@@H]1CC[C@@]2(C)[C@@H](CC[C@@H]3[C@@H]2CC[C@]2(C)C(c4cccc5cnccc45)=CC[C@@H]32)C1
> 80%: inhibition [1] | inhibition [2] | inhibition [3] | inhibition [4] | inhibition [5] | inhibition [6] | inhibition [7] | inhibition [8] | inhibition [10] | inhibition [11] | inhibition [12] | inhibition [13] | inhibition [14] | inhibition [15] | inhibition [16] | inhibition [17] | inhibition [18]
3 to 4: selectivity ratio [19] | selectivity ratio [20]
12.5 to 25 µM: EC50 [22]
16.2 µM: EC50 [21]
0.0035 µM: Kd [9]
